Screening results: PubChem BioAssay, several laboratories
An excerpt weighted towards active compounds, which were near 1.3% of everything screened.
CRFR2-BP ag: agonists of human CRF-binding protein/CRF-R2 receptor complex. HEK293 CRF-R2/CRF-BP, calcium dye fluorescence (FLIPR); percent of saturating CRF peptide response. activation, % at 13.2 µM. actives 0.46% (n = 350,000). AID 588473;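 active means activation of at least 50%, plus an integration ratio under a set limit after plate pattern correction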
CRFBP-R2 block: antagonists of CRF-binding protein/CRF-R2 receptor complex; HEK293 CRF-R2/CRF-BP, CRF-induced calcium fluorescence; inhibition, % at 11.8 µM; actives 0.59% (n = 350,000); AID 588475;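 active means inhibition of the ligand-induced calcium signal above about 50% at the single tested concentration, limit read from the data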
DDE Tn7 FP inh: inhibitors of Tn7 peptide binding to human fibrin DD(E) | FP displacement of FITC-Tn7 peptide from fibrin DD(E); 0% = median of compound wells per plate | actives 0.13% (n = 370,000) | AID 720508 | inhibition, % at 8.3 µM | P02675;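 active means inhibition above the mean of compounds falling within the control limits plus 3 SD of them, cut at about 14% in these data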
Target sequence (P02675 whole entry, looked up): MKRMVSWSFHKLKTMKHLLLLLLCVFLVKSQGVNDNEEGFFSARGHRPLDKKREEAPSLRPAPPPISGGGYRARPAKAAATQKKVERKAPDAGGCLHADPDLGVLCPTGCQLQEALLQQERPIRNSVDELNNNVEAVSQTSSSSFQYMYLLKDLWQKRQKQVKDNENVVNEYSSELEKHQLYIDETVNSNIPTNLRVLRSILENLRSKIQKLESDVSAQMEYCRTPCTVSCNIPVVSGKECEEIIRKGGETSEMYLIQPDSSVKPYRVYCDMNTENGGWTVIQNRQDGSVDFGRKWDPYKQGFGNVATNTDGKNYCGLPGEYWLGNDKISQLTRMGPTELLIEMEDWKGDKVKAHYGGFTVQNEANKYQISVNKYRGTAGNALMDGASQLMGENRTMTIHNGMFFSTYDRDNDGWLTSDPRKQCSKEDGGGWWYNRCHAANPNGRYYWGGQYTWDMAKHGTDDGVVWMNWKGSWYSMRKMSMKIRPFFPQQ
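Assay system: Human clot-derived fibrin DD(E) complex | Buffer or medium: Tris/NaCl/CaCl2 buffer, pH 7.8 | Repeats: One replicate per compound | Benchmarks: Aha-Tn7 high control | Measure: % inhibition scaled between sample-field median and high-control FP | Schedule: 10 min plus 3 h, room temperature | Signal: Fluorescence polarization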
Tn6 DDE FP: inhibitors of Tn6 peptide binding to human fibrin DD(E). Fibrin DD(E) TRITC-Tn6 fluorescence polarization displacement. actives 0.21% (n = 370,000). inhibition, % at 8.3 µM. P02675;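 active means inhibition above a per-campaign cutoff: mean of compounds within control limits plus 3 SD, cut at about 15% in these data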
Tn6 DDE ctr: counter-screen hit for Tn6 peptide-fibrin DD(E) binding disruption | actives 2% (n = 680) | inhibition, % at 8.3 µM | shares compounds with Tn6 DDE FP | TRITC-Tn6 fluorescence polarization displacement; 0% = median of compound wells, not DMSO;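 active means inhibition above the mean of test compounds lying between the control limits plus 3 SD of those, cut at about 14% in these data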
DDE Tn6 confirm: confirmation of inhibitors of Tn6 binding to human fibrin DD(E); shares compounds with Tn6 DDE FP; FP displacement of TRITC-Tn6 peptide from DD(E); 0% = per-plate median of test wells; AID 720631; inhibition, % at 8.3 µM; actives 10% (n = 680);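 active means inhibition above the mean of compounds lying within the control limits plus 3 SD, cut at about 16% in these data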
Of the large screens only hits and unclear results are named; the others gave an inactive call (follow-up assays come after a bar, where shown).

Cc1ccc2c(c1)C1CS(=O)(=O)N(Cc3ccccc3)CN1C2 (stereo not given)	none (no result: CRFR2-BP ag, CRFBP-R2 block)
O=S1(=O)c2c(cccc2N2CCSCC2)Oc2ccccc2CN1Cc1cn(Cc2ccc(Cl)cc2)nn1	none (no result: CRFR2-BP ag, CRFBP-R2 block)
C=CCN1C(=O)[C@@H](CC(=O)N2CCC(c3ccccc3)CC2)[C@]2(C(=O)OCC)CCCCC/C=C/12	none (no result: CRFR2-BP ag, CRFBP-R2 block)
Cc1ccc(NC(=O)COC(=O)c2ccc(NC(=O)CC#N)cc2)cc1S(=O)(=O)N1CCOCC1	Tn6 DDE FP 20 | Tn6 DDE ctr inactive | DDE Tn6 confirm inactive
O=C(O)Cn1cc(/C=C2/SC(=O)N(CC(=O)N3CCCCCC3)C2=O)c2ccccc21	Tn6 DDE FP 15.5 | Tn6 DDE ctr inactive | DDE Tn6 confirm inactive
CC1CCN(C(=O)c2ccc(NS(=O)(=O)c3ccccc3)cc2)CC1	none
Cc1cc(C)cc(C(=O)OCCCN(C)C2CN(Cc3cn(Cc4ccccc4Cl)nn3)S(=O)(=O)C2)c1 (stereo not given)	none (no result: CRFR2-BP ag, CRFBP-R2 block)
O=C(Nc1ccc(Cl)cn1)C1CCN(c2ncnc3c2nc2n3CCCCC2)CC1	Tn6 DDE FP 17.1 | Tn6 DDE ctr inactive | DDE Tn6 confirm inactive
COc1cccc(CN(C)CC(=O)NC(=O)NCc2ccco2)c1	Tn6 DDE FP 18 | Tn6 DDE ctr inactive | DDE Tn6 confirm inactive
C=CCNC(=O)NCC1CCN(Cc2ccc(OC)cc2)CC1	none (no result: CRFR2-BP ag, CRFBP-R2 block)
COc1ccc(C(=O)OCn2nnc3ccccc3c2=O)cc1[N+](=O)[O-]	none
Cc1cc(C)n2c(Nc3c(C)cccc3C)c(-c3ccccn3)nc2n1	Tn6 DDE FP 16 (no result: CRFR2-BP ag, CRFBP-R2 block) | Tn6 DDE ctr inactive | DDE Tn6 confirm inactive
C#CCN1CC(N(C)CCCO)CS1(=O)=O (stereo not given)	none (no result: CRFR2-BP ag, CRFBP-R2 block)
CCNC(=S)NNC(=O)CSc1nnc(SCc2cccc3ccccc23)s1	none (no result: CRFR2-BP ag, CRFBP-R2 block)
CN1CCCC1CCSc1ncccc1-c1nc2ccccc2[nH]1 (stereo not given)	none (no result: CRFR2-BP ag, CRFBP-R2 block)
COc1ccccc1CN1CC(C(=O)NCCc2ccc(C)o2)CCC1=O (stereo not given)	Tn6 DDE FP 20 | Tn6 DDE ctr inactive | DDE Tn6 confirm inactive
COc1cc(C(=O)NCC(=O)N/N=C/c2ccco2)cc(OC)c1OC	Tn6 DDE FP 27 | Tn6 DDE ctr inactive | DDE Tn6 confirm inactive
CC/C(=C\C(=O)c1ccncc1)Nc1ccc(O)cc1	Tn6 DDE FP 46 | Tn6 DDE ctr inactive | DDE Tn6 confirm inactive
CCCNC(=O)c1nnsc1S(=O)c1ccc(Cl)cc1 (stereo not given)	none
CCCOc1ccc(C(=O)NNC(=S)NC(C)=O)cc1	none
CCOC(=O)[C@]12CCCCC/C=C\1N(CCc1ccc(Cl)cc1)C(=O)[C@H]2CC(=O)N1CCC(c2ccccc2)CC1	none (no result: CRFR2-BP ag, CRFBP-R2 block)
COc1ccc(S(=O)(=O)N2CCCC(C(=O)NCc3ccc(F)cc3)C2)cc1 (stereo not given)	none
Cc1ccc(C(=O)N2CCC(Oc3cccnc3)CC2)cc1	none (no result: CRFR2-BP ag, CRFBP-R2 block)
Cc1ccc(Cl)cc1NC(=O)CN1C(=O)COc2ccc(S(=O)(=O)N3CCOCC3)cc21	Tn6 DDE FP 16.0 | Tn6 DDE ctr inactive | DDE Tn6 confirm inactive
CC[C@]12c3[nH]c4ccc(Cl)cc4c3CCN1C(=O)[C@@H](CC(=O)NC(C)(C)C)C[C@@H]2C(=O)N1CCN(C(=O)c2ccco2)CC1	Tn6 DDE FP 16 | Tn6 DDE ctr inactive | DDE Tn6 confirm inactive
O=C(O)CCCNc1cc(N2CCN(C(=O)c3ccco3)CC2)c2noc3c2c1C(=O)c1ccccc1-3	Tn6 DDE FP 32.3 | Tn6 DDE ctr inactive | DDE Tn6 confirm 58.2
Cc1cc2c(NC(=O)Nc3ccc(C(F)(F)F)cc3)cccc2nn1	Tn6 DDE FP 108 | Tn6 DDE ctr inactive | DDE Tn6 confirm inactive
Cc1ccc(N2CC(C(=O)NC3CC3)CC2=O)cc1 (stereo not given)	none
CC(C)NC(=O)c1onc(CSc2nc3ccccc3[nH]2)c1C(=O)NC(C)C	Tn6 DDE FP 15 | Tn6 DDE ctr inactive | DDE Tn6 confirm inactive
CC(Oc1ccc(F)cc1)C(O)CCN(C)C (stereo not given)	Tn6 DDE FP 24 | Tn6 DDE ctr inactive | DDE Tn6 confirm inactive
CCN(CC)c1ccc(C(=O)c2ccccc2C(=O)O)c(O)c1	Tn6 DDE FP 15 | Tn6 DDE ctr inactive | DDE Tn6 confirm inactive
NS(=O)(=O)c1cccc(NC(=O)CSc2ncnc3ccccc23)c1	none
C=CCN1C(=O)[C@H](CC(=O)N2CCCC2)[C@@]2(C(=O)OCC)CCCC=C12	none (no result: CRFR2-BP ag, CRFBP-R2 block)
N#C/C(=C\C1=C(N2CCOCC2)C(=C\c2ccc(Cl)cc2)/CC1)C(=O)Nc1ccccc1F	none
COc1cc(/C=C2\SC(=S)N(NS(=O)(=O)c3ccccc3)C2=O)cc(OC)c1OC	none
NS(=O)(=O)c1ccc(NC(=O)COC(=O)/C(=C/c2cccs2)c2cccs2)cc1	Tn6 DDE FP 19 | Tn6 DDE ctr inactive | DDE Tn6 confirm inactive
CCN(c1ccccc1)S(=O)(=O)c1cc(C(=O)NCC(c2ccc(OC)cc2)N(C)C)ccc1C (stereo not given)	Tn6 DDE FP 16.6 | Tn6 DDE ctr inactive | DDE Tn6 confirm inactive
CN1C(=O)c2cc(NC(=O)Nc3ccccc3)ccc2OC[C@H]2O[C@@H](CC(=O)Nc3cc(F)ccc3F)CC[C@@H]21	none (no result: CRFR2-BP ag, CRFBP-R2 block)
COc1ccc(OCC(=O)Nc2c3c(nn2C(C)(C)C)CS(=O)(=O)C3)cc1	none
Cc1cc(C)c2ccc(N)nc2c1O	Tn6 DDE FP 29 | Tn6 DDE ctr inactive | DDE Tn6 confirm inactive
O=C(CSc1nnc(-c2cccs2)n1Cc1ccco1)Nc1ccc(Oc2ccccc2)cc1	none (no result: CRFR2-BP ag, CRFBP-R2 block)
C#CCNC(=O)C[C@H]1C[C@@]2(C(=O)OC)C(=C[C@H](C(C)C)O[C@@H]2C2CC2)N(Cc2cccc3ccccc23)C1=O	none (no result: CRFR2-BP ag, CRFBP-R2 block)
Cn1c(=O)[nH]c(=O)c2c1nc(NCCCn1ccnc1)n2Cc1ccc(F)cc1	Tn6 DDE FP 15 | Tn6 DDE ctr inactive | DDE Tn6 confirm inactive
C[C@H]1COC(=O)[C@@H](Cc2ccc(F)cc2)C/C=C\C[C@@H](CC(=O)NCCO)C(=O)N1	none
COC(=O)C1CN(Cc2ccc(OC)cc2)CCS(=O)(=O)N1Cc1ccc(OC)cc1 (stereo not given)	none (no result: CRFR2-BP ag, CRFBP-R2 block)
COC(=O)c1ccc2c(c1)C(C)(C)C(/C=C/c1ccc(O)cc1)=[N+]2C	CRFR2-BP ag 51.2, Tn6 DDE FP 63.9 | Tn6 DDE ctr inactive | DDE Tn6 confirm inactive
COc1ccc2c(c1OC)c(=O)n1c3ccc(OC(C)C(=O)NCCN4CCOCC4)cc3c3ccnc2c31 (stereo not given)	Tn6 DDE FP 27.0 | Tn6 DDE ctr inactive | DDE Tn6 confirm inactive
